Measurements published in ChEMBL document CHEMBL1671650, “In vitro activity and preclinical profile of TMC435350, a potent hepatitis C virus protease inhibitor” (Antimicrob Agents Chemother, 2009).
The source made the active and inactive calls.

Assays:
Plasma = assay: Initial plasma concentration in Sprague-Dawley rat at 4 mg/kg, iv; assay type: ADME, organism-based; parameters: dose 4 mg/kg, route intravenous; conditions: in vivo
How it was run: (§1)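 Male SPF Sprague-Dawley rats (200–300 g), n=3. Single slow i.v. tail-vein bolus at 4 mg/kg (2 ml/kg) in 20% hydroxypropyl-β-cyclodextrin, pH 8.0. Plasma sampled 7 min to 31 h, measured by LC-MS/MS (LLOQ 1 ng/ml). Noncompartmental analysis.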

[1] = Half life (8 to 24 hrs) in Sprague-Dawley rat plasma at 4 mg/kg, iv; assay type: ADME, organism-based; parameters: dose 4 mg/kg, route intravenous; how it was run: as §1
[2] = Cmax in Sprague-Dawley rat plasma at 40 mg/kg, po upto 31 hrs by liquid chromatography-tandem mass spectrometry; assay type: ADME, organism-based; parameters: dose 40 mg/kg, route oral
How it was run: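 Male SPF Sprague-Dawley rats (200–300 g), three per group. Oral gavage at 40 mg/kg (2 ml/kg) in TPGS–PEG400 solution. Plasma sampled 0.5–31 h, measured by LC-MS/MS (LLOQ 1 ng/ml). Noncompartmental analysis.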

[3] = Cytotoxicity against human Saos2 cells after 3 to 4 days by resazurin proliferation assay; assay type: cell-based, SAOS-2
How it was run: (§2)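 Human cell lines in DMEM with 10% heat-inactivated FBS and 2 mM L-glutamine (replicon cells plus 0.75 mg/ml G418 in maintenance). Exposed to compound for 3 to 4 days; resazurin fluorescence read-out. CC50 from inhibition curves.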

Hepatitis C virus [4] = assay: Antiviral activity against HCV 1b infected in human HuH7 cells assessed as effect on cell viability upto 5 weeks; assay type: functional, organism-based; conditions: Hepacivirus hominis; genotype 1b; Huh-7
Hepatitis C virus [5] = assay: Antiviral activity against Hepatitis C virus in presence of 40 mg/ml human serum albumin
[6] = Ratio of AUC (0 to 31 hrs) in Sprague-Dawley rat heart to AUC (0 to 31 hrs) in Sprague-Dawley rat plasma at 40 mg/kg, po administered as single dose; assay type: ADME, organism-based; parameters: dose 40 mg/kg, route oral
How it was run: (§3)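 Male specific-pathogen-free Sprague-Dawley rats (200–300 g), three per group, single gastric intubation at 2 ml/kg of a vitamin E TPGS–PEG 400 solution; food and water ad libitum. Plasma sampled 30 min to 31 h; tissues dissected from oral groups. LC-MS/MS (LLOQ 1 ng/ml plasma, 5 ng/g tissue); noncompartmental analysis; ratios from mean of three rats.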

Hepatitis C virus [7] = assay: Antiviral activity against Hepatitis C virus 1b infected in human HuH7 cells assessed as viral RNA level after 72 hrs by quantitative reverse transcriptase PCR; assay type: functional, organism-based, Hepacivirus hominis; conditions: genotype 1b, Huh-7, 72 h
How it was run: (§4)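 Replicon cells (Huh7-Luc at 3,000/well; con1b S2204I or 1a H77 P1496L/S2204I at 6,000/well) exposed to a dilution range for 72 h in 0.5% DMSO without G418. Lysates reverse transcribed 30 min at 42°C with an HCV 5′UTR primer and an RPL13A control. Inhibition from threshold-cycle difference versus mock; EC50 taken from the dose-response curve.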

[8] = Tmax in Sprague-Dawley rat large intestine; assay type: ADME, tissue-based
How it was run: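 Male Sprague-Dawley rats given a single oral dose of 40 mg/kg in TPGS–PEG400, three per time point. Tissues dissected at times up to 31 h and measured by LC-MS/MS (LLOQ 5 ng/g).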

Hepatitis C virus [9] = assay: microbe, parasite or virus in culture
[10] = Absolute bioavailability in Sprague-Dawley rat at 40 mg/kg, po; assay type: ADME, organism-based; conditions: in vivo
How it was run: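 Male SPF Sprague-Dawley rats (200–300 g, n = 3/group). Oral gavage at 40 mg/kg in vitamin E TPGS–PEG 400 solution (2 ml/kg); i.v. reference was a 4 mg/kg tail-vein slow bolus in 20% hydroxypropyl-β-cyclodextrin, pH 8.0. Plasma sampled up to 31 h and assayed by LC-MS/MS (LLOQ 1 ng/ml). Noncompartmental analysis; Fabs = dose-normalized mean AUC0-∞ p.o./i.v.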

Yellow fever virus = assay: Antiviral activity against Yellow fever virus 17D infected in green monkey veroE6 cells inhibition of virus-induced cytopathic effect at 10 to 100 uM; assay type: functional, organism-based; conditions: Vero
How it was run: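 Virus-induced cytopathic effect inhibition assay in VeroE6 cells with YFV-17D, with a known positive control in each run; tested up to a top concentration in the 10–100 µM range.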

Hepatitis C virus [11] = assay: Antiviral activity against HCV 1b infected in human HuH7 cells assessed as log reduction in viral RNA level at 5 nM after 9 days by qRT-PCR; assay type: functional, organism-based; conditions: Hepacivirus hominis, genotype 1b, Huh-7
How it was run: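 Nine-day assay: replicon cells at 500 cells/well without G418, compound alone or with IFN-α. Medium with compounds refreshed every 3 days; cells harvested on days 3, 6 and 9 at 37°C, 5% CO2. HCV RNA measured by qRT-PCR and normalized to RPL13A.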

[12] = Cytotoxicity against human HT1080 cells after 3 to 4 days by resazurin proliferation assay; assay type: cell-based, HT-1080; how it was run: as §2
Hepatitis C virus [13] = assay: Antiviral activity against Hepatitis C virus 1b infected in human HuH7 cells assessed as viral RNA level after 72 hrs by luciferase reporter gene assay; assay type: functional, organism-based, Hepacivirus hominis; conditions: genotype 1b, Huh-7, 72 h
How it was run: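 Huh7-Luc cells carrying a genotype 1b con1 subgenomic replicon (clone ET, firefly luciferase, adaptive mutations E1202G/T1280I/K1846T). 2,500 cells/well, serial dilutions, 0.5% DMSO final, no G418. Luciferase signal read after 72 h; EC50 taken from the dose-response curve relative to medium control.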

Hepatitis C virus [14] = assay: Antiviral activity against HCV 1a H77 infected in human HuH7 cells assessed as viral RNA level after 72 hrs by quantitative reverse transcriptase PCR; assay type: functional, organism-based, Hepacivirus hominis; conditions: genotype 1a H77, Huh-7, 72 h; how it was run: as §4
[15] = system: Human immunodeficiency virus 1; assay: Antiviral activity against Human immunodeficiency virus 1 3b infected in human MT4 cells at 10 to 100 uM; assay type: functional, organism-based
How it was run: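 HIV-1 IIIB in MT-4 cells, enhanced green fluorescent protein-based read-out. Highest concentration tested 10 to 100 μM.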

[16] = Ratio of AUC (0 to 31 hrs) in Sprague-Dawley rat kidney to AUC (0 to 31 hrs) in Sprague-Dawley rat plasma at 40 mg/kg, po administered as single dose; assay type: ADME, organism-based; parameters: dose 40 mg/kg, route oral; how it was run: as §3
[17] = Ratio of AUC (0 to 31 hrs) in Sprague-Dawley rat liver to AUC (0 to 31 hrs) in Sprague-Dawley rat plasma at 40 mg/kg, po administered as single dose; assay type: ADME, organism-based; parameters: dose 40 mg/kg, route oral; conditions: read-out: Ratio AUC; how it was run: as §3
[18] = Total plasma clearance in Sprague-Dawley rat at 4 mg/kg, iv; assay type: ADME, organism-based; parameters: dose 4 mg/kg, route intravenous; how it was run: as §1
Hepatitis C virus [19] = assay: microbe, parasite or virus in culture; remark: listed apart in the source
Hepatitis C virus [20] = assay: Inhibition of HCV 1b isolate con1 NS3/4A protease using RetS1 as a substrate by fluorescence resonance energy transfer cleavage assay
Hepatitis C virus [21] = assay: Antiviral activity against Hepatitis C virus in presence of 1 mg/ml alpha-1 acid glycoprotein and 40 mg/ml human serum albumin
Hepatitis C virus [22] = assay: Antiviral activity against Hepatitis C virus in presence of 40% human serum
West Nile virus = assay: Antiviral activity against West Nile virus NY99/1 infected in green monkey Vero cells inhibition of virus-induced cytopathic effect at 10 to 100 uM; assay type: functional, organism-based
How it was run: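 Cytopathic effect inhibition assay: BVDV-NADL in MDCK cells; WNV-NY99/1 in Vero cells. Highest concentration tested 10 to 100 μM.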

[23] = Ratio of AUC (0 to 31 hrs) in Sprague-Dawley rat lung to AUC (0 to 31 hrs) in Sprague-Dawley rat plasma at 40 mg/kg, po administered as single dose; assay type: ADME, organism-based; parameters: dose 40 mg/kg, route oral; how it was run: as §3

For `COc1ccc2c(O[C@@H]3C[C@H]4C(=O)N[C@]5(C(=O)NS(=O)(=O)C6CC6)C[C@H]5/C=C\CCCCN(C)C(=O)[C@@H]4C3)cc(-c3nc(C(C)C)cs3)nc2c1C` [SIMEPREVIR], the Cp (Plasma) was 3560 ng/mL, the half-life [1] was 4 h and the Cmax [2] was 1430 ng/mL. For the same compound, the CC50 [3] was 16000 nM, the Activity (Hepatitis C virus [4]) was “inactive” and the EC50 (Hepatitis C virus [5]) was 14.1 nM. It also gave a Kp [6] of 0.5, an EC50 (Hepatitis C virus [7]) of 13 nM and an EC90 (Hepatitis C virus [7]) of 28.7 nM. For the same compound, the Tmax [8] was 8 h, the EC50 ratio (Hepatitis C virus [9]) was 1.8 and the bioavailability [10] was 44%. The Activity (Yellow fever virus) was “inactive”, the Activity (Hepatitis C virus [11]) was “Active” and the CC50 [12] was 16000 nM. The EC50 (Hepatitis C virus [13]) was 8.1 nM, the EC90 (Hepatitis C virus [13]) was 23.6 nM and the EC50 (Hepatitis C virus [14]) was 28.4 nM. For the same compound, the EC90 (Hepatitis C virus [14]) was 120 nM, the Activity [15] was “inactive” and the Kp [16] was 0.5. For the same compound, the Kp [17] was 39, the clearance [18] was 38.3 mL/min/kg and the EC50 ratio (Hepatitis C virus [19]) was 1.4. The Ki (Hepatitis C virus [20]) was 0.4 nM, the EC50 (Hepatitis C virus [21]) was 14.6 nM and the EC50 (Hepatitis C virus [22]) was 11.2 nM. For the same compound, the Activity (West Nile virus) was “inactive” and the Kp [23] was 0.5.
